In article PMC4091967 (International Journal of Oncology, 2014):
Like-named read-outs stand apart in the source and are kept apart here.

Assays:
[1] = Trypan blue exclusion cell viability assay on normal cells, 72 h; assay type: cell-based, human; conditions: human, HIFF (human infant foreskin fibroblasts)
In short: (§1)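 HIFF fibroblasts (infant foreskin, donor-consented) were kept in DMEM with 10% FBS and 1% penicillin/streptomycin at 37°C and 5% CO2, seeded at 6,000 cells/well 24 h ahead. Cells were treated for 72 h at 50 μM or at single lower concentrations (0.2% final DMSO), in quadruplicate. Cells were trypsinized, washed in calcium-free PBS, resuspended in PBS, and viability was scored by automated trypan blue exclusion.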

[2] = tested on: DU-145 prostate cancer cells; assay: Trypan blue exclusion cell viability assay; assay type: cell-based, human; conditions: for EC100: read-out: EC100 values in DU-145 cells, trypan blue exclusion, 72 h, mean ± SEM
In short: (§2)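 Seeding 24 h ahead was DU-145 at 6,000 cells/well in DMEM and PC-3 at 6,500 cells/well in RPMI-1640, both with 10% FBS and 1% penicillin/streptomycin. Compounds were added from DMSO stocks (0.2% final DMSO) for 72 h, in quadruplicate. Cells were trypsinized, washed in calcium-free PBS, resuspended in PBS and counted by automated trypan blue exclusion. EC50 came from ≥6 concentrations bracketing a preliminary estimate; 3 independent experiments.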

[3] = tested on: PC-3 prostate cancer cells; assay: Trypan blue exclusion cell viability assay; assay type: cell-based, human; conditions: for EC100: read-out: EC100 values in PC-3 cells, trypan blue exclusion, 72 h, mean ± SEM
In short: as §2

[4] = tested on: DU-145 prostate cancer cells; assay: Alamar Blue cell viability assay; assay type: cell-based; conditions: Homo sapiens, DU-145, read-out: EC50 value in Alamar Blue
In short: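 DU-145 cells were grown in DMEM with 10% FBS and 1% penicillin/streptomycin at 37°C and 5% CO2, then seeded at 6,000 cells/well 24 h before treatment. Compounds were added from DMSO stocks to 0.2% final DMSO for 72 h, in quadruplicate. After PBS wash, wells got Alamar Blue for 6 h; fluorescence ex 530/em 590 nm. EC50 fitted from ≥6 concentrations.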

[5] = tested on: DU-145 prostate cancer cells; assay: Crystal violet cell viability assay; assay type: cell-based, human; conditions: crystal violet staining, even at non-cytotoxic concentrations
In short: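 DU-145 cells were seeded at 6,000 cells/well in DMEM/10% FBS 24 h ahead and exposed to compound for 72 h (0.2% final DMSO), in quadruplicate. Cells were fixed in 4% formaldehyde at 4°C for 30 min, washed with MeOH:AcOH 3:1, then 80% MeOH, and stained with 0.1% crystal violet for 1 h at room temperature. Stain was dissolved in 10% AcOH; A570 read against untreated control.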

[6] = tested on: HIFF (human infant foreskin fibroblasts) normal cells; assay: Trypan blue exclusion cell viability assay on normal cells, 72 h; assay type: cell-based; conditions: 50 μM flavonol, mean ± SEM
In short: as §1

B12 cells = conditions: 3 h incubation, ref 70 (Liu et al); cited from earlier work
[7] = Homo sapiens, DU-145, 72 h, read-out: EC50 values in DU-145 cells, trypan blue exclusion, 72 h, mean ± SEM
[8] = Homo sapiens, DU-145, read-out: EC100 - EC50 values in DU-145 cells, difference between EC100 and EC50, mean ± SEM
[9] = Homo sapiens, PC-3, 72 h, read-out: EC50 values in PC-3 cells, trypan blue exclusion, 72 h, mean ± SEM
[10] = read-out: EC100 - EC50 values in PC-3 cells, difference between EC100 and EC50, mean ± SEM
[11] = Homo sapiens, PC-3, read-out: EC100 - EC50 values in PC-3 cells, difference between EC100 and EC50, mean ± SEM
[12] = read-out: EC100 - EC50 values in DU-145 cells, difference between EC100 and EC50, mean ± SEM
[13] = read-out: EC50 values in DU-145 cells, trypan blue exclusion, 72 h, mean ± SEM

Row | SMILES | viability at 72 h, 50 μM [1] [%] | EC50 [2, 7] [µM] | EC50 [2, 8] [µM] | EC50 [3, 9] [µM] | EC50 [3, 10] [µM] | EC100 ([2]; Homo sapiens, DU-145, 72 h) [µM] | EC100 ([3]; Homo sapiens, PC-3, 72 h) [µM] | EC50 [3, 11] [µM] | EC50 [2, 12] [µM] | EC50 [4] [µM] | EC50 [2, 13] [µM] | maximum achievable cell viability compared to the control [5] [%] | % Viability of HIFF (50 μM) [6] | EC50 ([3]; read-out: EC50 values in PC-3 cells, trypan blue exclusion, 72 h, mean ± SEM) [µM] | MTT reduced more than the control (B12 cells) [%]
1 | O=C(c1ccccc1)c1cccc(-c2oc3cc(O)cc(O)c3c(=O)c2O)c1 [5a, 2-(3-Benzoylphenyl)-3,5,7-trihydroxy-4H-chromen-4-one] | 34.8 ± 0.2 | 14.8 ± 0.71 | 5.62 ± 5.5 | 9.31 ± 0.58 | 8.55 ± 2.06 |  |  |  |  |  |  |  |  |  | 
2 | O=C(c1ccccc1)c1ccc(-c2oc3cc(O)cc(O)c3c(=O)c2O)cc1 [5b, 2-(4-Benzoylphenyl)-3,5,7-trihydroxy-4H-chromen-4-one] | 32.3 ± 2.92 | 16.6 ± 0.7 | 24.4 ± 1.1 | 9.97 ± 0.36 |  | 41 ± 2.18 | 22.3 ± 0.91 | 12.3 ± 0.99 |  |  |  |  |  |  | 
3 | O=c1c(O)c(-c2cccc(I)c2)oc2cc(O)cc(O)c12 [5c, 3,5,7-Trihydroxy-2-(3-iodophenyl)-4H-chromen-4-one] | 46.8 ± 2.48 | 14.5 ± 1.02 | 10.1 ± 0.84 | 10.5 ± 0.72 | 9 ± 1.06 |  |  |  |  |  |  |  |  |  | 
4 | O=c1c(O)c(-c2ccc(I)cc2)oc2cc(O)cc(O)c12 [5d, 3,5,7-Trihydroxy-2-(4-iodophenyl)-4H-chromen-4-one] | 34.8 ± 0.99 | 7.51 ± 0.27 | 2.33 ± 2.05 | 4.13 ± 0.16 | 6.21 ± 0.59 |  |  |  |  |  |  |  |  |  | 
5 | Cc1ccc(-c2oc3cc(O)cc(O)c3c(=O)c2O)cc1 [5e, 3,5,7-Trihydroxy-2-(p-tolyl)-4H-chromen-4-one] | 37.5 ± 2.27 | 14.3 ± 0.53 |  | 9.89 ± 1.24 |  |  |  | 10.5 ± 3.29 | 9.45 ± 1.89 |  |  |  |  |  | 
6 | O=c1c(O)c(-c2ccccc2)oc2cc(O)cc(O)c12 [5f, Galangin, reference compound] | 48 ± 1.38 | 25.9 ± 0.59 |  | 17.1 ± 1.29 |  | 46.4 ± 3.92 | 43.9 ± 4.14 | 26.8 ± 5.31 | 20.5 ± 0.46 |  |  |  |  |  | 
7 | O=c1c(O)c(-c2cccc(-c3ccccc3)c2)oc2cc(O)cc(O)c12 [8c, 2-[(1,1′-Biphenyl)-3-yl]-3,5,7-trihydroxy-4H-chromen-4-one] | 34.6 ± 2.74 | 6.33 ± 0.58 | 11.7 ± 1.11 | 6.35 ± 0.26 | 4.98 ± 1.54 |  |  |  |  |  |  |  |  |  | 
8 | O=c1c(O)c(-c2ccc(-c3ccccc3)cc2)oc2cc(O)cc(O)c12 [8d, 2-[(1,1′-Biphenyl)-4-yl]-3,5,7-trihydroxy-4H-chromen-4-one] | 34.4 ± 3.67 | 5.57 ± 0.6 | 6.86 ± 0.18 | 5.4 ± 0.63 | 3.35 ± 0.93 |  |  |  |  |  |  |  |  |  | 
9 | COc1ccc(-c2oc3cc(O)cc(O)c3c(=O)c2O)cc1 [Kaempferide, reference compound] | 52.2 ± 1.17 | 19.8 |  | 14.9 ± 0.78 |  | 39.2 ± 0.87 | 34.2 ± 1.66 | 19.3 ± 2.1 | 19.4 ± 2.02 | 30.1 | 19.8 ± 0.5 | < 50 |  |  | 
10 | O=c1c(O)c(-c2ccc(O)cc2)oc2cc(O)cc(O)c12 [Kaempferol, reference compound] | 73.8 ± 1.38 | 38.4 ± 1.94 |  | 33.3 ± 2.96 |  | 74.4 ± 0.83 | 57.6 ± 6.4 | 24.3 ± 4.63 | 36 ± 2.02 |  |  |  |  |  | 
11 | O=c1c(O)c(-c2ccc(O)c(O)c2)oc2cc(O)cc(O)c12 [Quercetin, reference compound] | 84.5 ± 2.21 | 39.1 |  | 32.9 | 44.3 ± 4.29 | 85.4 ± 6.11 | 77.1 ± 3.4 |  | 46.3 ± 8.55 | 55.1 | 39.1 ± 2.87 |  | least inhibitory | 32.9 ± 4.1 | 
12 | O=c1c(-c2ccc(O)cc2)coc2cc(O)cc(O)c12 [genistein] |  |  |  |  |  |  |  |  |  |  |  |  |  |  | 60
